Reference: article PMC6531306 (Theranostics, 2019)
Each block holds one compound with its values, some of them ahead of it.

Tests used:
[1] = test system: isolated a and a'c domains of PDI; assay: PDI reductase assay with isolated domains; type: biochemical; conditions: domains 1.6 μM; PACMA31 100 μM, 35G8 1 μM
Procedure, shortened: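 Isolated His-tagged a and a'c domains were expressed in E. coli and Ni-NTA purified. Each domain was incubated with test compound for 45 min at room temperature in 100 mM sodium phosphate, 2 mM EDTA, 8 μM DTT, pH 7.0. DTT (100 μM) and insulin (130 μM) were then added, and aggregation of reduced insulin B chain was monitored at 650 nm.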

U87MG xenografts = assay: Mouse flank xenograft model of GBM; type: in vivo, mice; conditions: TMZ 5 mg/kg oral gavage, five days/week, two weeks
Procedure, shortened: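 Athymic nude Foxn1nu mice (4–6 weeks) bore subcutaneous flank U87MG or D54 xenografts (250,000 cells in RPMI:Matrigel 1:1). From 100 mm3, they received test compound 20 mg/kg i.p. in 5 % DMSO/65 % 1,2-propanediol/30 % saline and/or TMZ 5 mg/kg in Ora-Plus by oral gavage, five days/week for two weeks. Body weight was recorded twice weekly.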

Sox2 = assay: Western blot of stemness marker; type: cell-based; conditions: Figure 4H
Procedure, shortened: (§1)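 Protein was measured by BCA. Lysates were resolved on 10 % or 4–12 % gels and transferred to PVDF. Membranes were blocked (StartingBlock or 5 % BSA) and probed with primary antibodies. Detection used DyLight 800 infrared imaging or HRP secondaries with ECL.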

a domain of PDI = a domain of PDI (Homo sapiens, UniProt P07237); assay: AMS assay; type: binding; conditions: 20 μM domain, 40 μM compound, 1 h
Procedure, shortened: (§2)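 Isolated a or a'c domain (20 μM) was incubated with or without 40 μM test compound for 1 h in PBS at 25 °C. Free thiols were then blocked with 2 mM AMS. Samples were resolved by SDS-PAGE and stained with Coomassie blue.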

a'c domain of PDI = a'c domain of PDI (Homo sapiens, UniProt P07237); assay: AMS assay; type: binding; conditions: 20 μM domain, 40 μM compound, 1 h
Procedure, shortened: as §2

U87MG cells = type: cell-based, human; conditions: Hallmark E2F Targets
[2] = test system: PDI, PDIp, ERp57, ERp46, ERp72, P5, and ERp18; assay: PDI reductase assay, panel of PDI family members; type: biochemical; conditions: family members 1 μM, compound 40 μM
[3] = test system: D54, U87MG and A172 cells; assay: Western blot of DNA repair and DDR proteins; type: cell-based, human; conditions: 24 hours
Procedure, shortened: as §1

Chain of a'c domain of PDI (P07237 349-508 limits assumed): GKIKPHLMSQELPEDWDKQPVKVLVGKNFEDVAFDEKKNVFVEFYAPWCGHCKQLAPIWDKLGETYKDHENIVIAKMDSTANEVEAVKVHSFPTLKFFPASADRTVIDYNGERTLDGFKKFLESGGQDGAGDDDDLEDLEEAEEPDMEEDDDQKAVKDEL
Chain of a domain of PDI (P07237 18-134 limits assumed): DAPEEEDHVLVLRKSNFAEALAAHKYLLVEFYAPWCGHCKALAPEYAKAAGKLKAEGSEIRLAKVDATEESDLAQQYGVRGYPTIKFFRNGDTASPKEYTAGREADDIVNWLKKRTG

inhibition of reductase activity of isolated domains [1]: did not inhibit
Compound: C[C@]12CC[C@@H]3c4ccc(O)cc4CC[C@H]3[C@@H]1CC[C@@H]2O [Estradiol, estradiol]

Compound: Cn1nnc2c(C(N)=O)ncn2c1=O [TMZ, temozolomide]
decrease in body weight (U87MG xenografts): 15%

inhibition of reductase activity of isolated domains [1]: did not inhibit
Compound: CCN(C)C(=O)C1(CCOc2ccccc2)CCN(Cc2ccc(O)c(Cl)c2)CC1 [bepristat 1a]

inhibition of reductase activity of isolated domains [1]: inhibit reductase activity | AMS binding to a domain thiols (a domain of PDI): blocked AMS binding | AMS binding to a'c domain thiols (a'c domain of PDI): blocked AMS binding | selectivity among PDI family members [2]: inhibits all tested PDI family enzymes
Compound: PACMA31
Sox2 protein expression (Sox2): dose-dependently abrogated | genes of the E2F targets gene set downregulated (U87MG cells): 72% | E2F1 and RAD51 protein expression [3]: dose-dependently lower
